# Assay results as given in ChEMBL document CHEMBL4411313, “Substrate-Specific Inhibition Constants for Phospholipase A2 Acting on Unique Phospholipid Substrates in Mixed Micelles and Membranes Using Lipidomics” (J Med Chem, 2019).
# Tests used:
# [1] = molecular target: T1, 85/88 kDa calcium-independent phospholipase A2 (Homo sapiens) (UniProt O60733); test: (§1) Inhibition of human recombinant calcium-independent PLA2 using PAPA as substrate assessed as reduction in […] after 30 mins by HPLC-MS analysis
# T1 sequence (whole entry): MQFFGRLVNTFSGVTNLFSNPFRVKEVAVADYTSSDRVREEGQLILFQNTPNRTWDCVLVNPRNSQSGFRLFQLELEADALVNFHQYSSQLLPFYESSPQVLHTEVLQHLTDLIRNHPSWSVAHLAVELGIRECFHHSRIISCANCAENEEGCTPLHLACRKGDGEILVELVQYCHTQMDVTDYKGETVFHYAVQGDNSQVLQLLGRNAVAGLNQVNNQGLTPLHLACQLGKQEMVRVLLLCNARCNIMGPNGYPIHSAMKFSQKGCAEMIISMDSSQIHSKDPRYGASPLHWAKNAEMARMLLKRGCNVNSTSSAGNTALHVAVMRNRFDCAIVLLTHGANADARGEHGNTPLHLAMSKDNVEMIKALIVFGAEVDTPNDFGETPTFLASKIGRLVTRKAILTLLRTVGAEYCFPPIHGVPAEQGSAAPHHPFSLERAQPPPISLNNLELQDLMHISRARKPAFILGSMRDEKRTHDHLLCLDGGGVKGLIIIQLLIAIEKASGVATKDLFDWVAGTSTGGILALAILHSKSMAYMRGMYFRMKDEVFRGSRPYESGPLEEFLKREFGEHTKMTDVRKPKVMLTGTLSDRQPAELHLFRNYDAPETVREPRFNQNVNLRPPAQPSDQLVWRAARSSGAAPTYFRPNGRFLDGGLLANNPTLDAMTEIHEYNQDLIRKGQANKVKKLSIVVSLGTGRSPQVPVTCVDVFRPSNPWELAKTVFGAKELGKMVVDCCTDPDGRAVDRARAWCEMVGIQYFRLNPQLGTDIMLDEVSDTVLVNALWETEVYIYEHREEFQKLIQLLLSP
# [2] = molecular target: T2, Cytosolic phospholipase A2 (Homo sapiens) (UniProt P47712); test: Inhibition of human recombinant cPLA2 assessed as reduction in 16:0 LPC formation after 30 mins by HPLC-MS analysis
# T2 sequence (whole entry): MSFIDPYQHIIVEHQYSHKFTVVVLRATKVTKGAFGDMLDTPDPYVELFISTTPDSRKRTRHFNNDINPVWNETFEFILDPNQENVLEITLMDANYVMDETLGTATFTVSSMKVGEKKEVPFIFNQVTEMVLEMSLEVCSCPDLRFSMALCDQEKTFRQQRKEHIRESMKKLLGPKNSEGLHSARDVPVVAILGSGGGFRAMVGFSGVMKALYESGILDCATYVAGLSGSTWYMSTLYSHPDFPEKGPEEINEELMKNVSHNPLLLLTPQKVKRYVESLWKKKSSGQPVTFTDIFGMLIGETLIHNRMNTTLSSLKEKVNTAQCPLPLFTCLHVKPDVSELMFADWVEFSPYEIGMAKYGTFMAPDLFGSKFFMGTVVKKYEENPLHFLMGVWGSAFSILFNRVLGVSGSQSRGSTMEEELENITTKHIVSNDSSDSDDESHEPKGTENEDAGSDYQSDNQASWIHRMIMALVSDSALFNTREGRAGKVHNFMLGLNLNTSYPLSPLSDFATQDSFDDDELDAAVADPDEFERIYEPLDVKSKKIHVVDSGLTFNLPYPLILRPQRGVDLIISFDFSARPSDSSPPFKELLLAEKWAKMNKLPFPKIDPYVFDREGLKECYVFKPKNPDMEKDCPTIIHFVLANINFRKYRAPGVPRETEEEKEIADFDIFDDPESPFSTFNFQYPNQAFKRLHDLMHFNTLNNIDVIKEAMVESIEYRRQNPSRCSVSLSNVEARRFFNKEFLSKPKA
# In short: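 Human recombinant group IVA cPLA2 in mixed micelles with 97 µM PAPC plus 3 µM PI(4,5)P2 (100 µM total phospholipid) and 400 µM C12E8. Buffer was 100 mM HEPES pH 7.5, 90 µM CaCl2 and 2 mM DTT; incubation 30 min at 40 °C. 16:0 LPC was read by HILIC-MRM (positive ion) and free AA by C18 LC-MS (negative ion).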
# [3] = molecular target: Cytosolic phospholipase A2 (Homo sapiens) (UniProt P47712); test: Inhibition of human recombinant cytosolic PLA2 using PAPA as substrate assessed as reduction in free FA formation after 30 mins in presence of equal molar mixture of PAPA/PAPC/PAPE/PAPG/PAPS/PLPC by HPLC-MS analysis
# [4] = molecular target: 85/88 kDa calcium-independent phospholipase A2 (Homo sapiens) (UniProt O60733); test: Inhibition of human recombinant calcium-independent PLA2 using PAPS as substrate assessed as reduction in 16:0 LPS formation after 30 mins in presence of equal molar mixture of PAPA/PAPC/PAPE/PAPG/PAPS/PLPC by HPLC-MS analysis
# [5] = molecular target: T1, 85/88 kDa calcium-independent phospholipase A2 (Homo sapiens); test: (§2) Inhibition of human recombinant calcium-independent PLA2 using PAPE as substrate assessed as assessed as reduction in free AA formation after 30 mins in presence of equal molar mixture of PAPA/PAPC/PAPE/PAPG/PAPS/PLPC by HPLC-MS analysis
# In short: (§3)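 The iPLA2 substrate was an equimolar mixture of PAPA, PAPC, PAPE, PAPG and PAPS (100 µM total) with 400 µM C12E8. Buffer was 100 mM HEPES pH 7.5, 2 mM ATP and 4 mM DTT; 30 min at 40 °C. Each 16:0 lysophospholipid was quantified in positive ion mode; free AA, common to all five substrates, in negative ion mode.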
# [6] = molecular target: T1, 85/88 kDa calcium-independent phospholipase A2 (Homo sapiens); test: (§4) Inhibition of human recombinant calcium-independent PLA2 using PAPG as substrate assessed as reduction in 16:0 […] formation after 30 mins in presence of equal molar mixture of PAPA/PAPC/PAPE/PAPG/PAPS/PLPC by HPLC-MS analysis
# [7] = molecular target: T3, Secretory phospholipase A2 (Homo sapiens) (UniProt Q5R387+Q9NZK7+P14555+Q9BZM2+Q9UNK4+P39877+O15496+P04054+Q9NZ20+Q9BZM1+Q9BX93)
# [8] = molecular target: T3, Secretory phospholipase A2 (Homo sapiens); remark: listed apart in the source
# [9] = molecular target: T3, Secretory phospholipase A2 (Homo sapiens); remark: listed apart in the source
# [10] = molecular target: T1, 85/88 kDa calcium-independent phospholipase A2 (Homo sapiens); test: (§5) Inhibition of human recombinant calcium-independent PLA2 using PAPC as substrate assessed as reduction in 16:0 LPC formation after 30 mins by HPLC-MS analysis
# In short: (§6)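 Human recombinant group VIA iPLA2 acted on 100 µM single phospholipid (PAPC or PLPC) in 400 µM C12E8 mixed micelles. Buffer was 100 mM HEPES pH 7.5, 2 mM ATP and 4 mM DTT; incubation 30 min at 40 °C. 16:0 LPC was read by HILIC-MRM in positive ion mode; free AA or LA by C18 LC-MS in negative ion mode.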
# [11] = molecular target: T4, 85/88 kDa calcium-independent phospholipase A2 (Homo sapiens, UniProt O60733); test: as §5; in short: as §6
# T4 sequence (O60733 whole entry): T1 sequence (whole entry)
# [12] = molecular target: T4, 85/88 kDa calcium-independent phospholipase A2; test: Inhibition of human recombinant calcium-independent PLA2 using PAPC as substrate assessed as reduction in free AA formation after 30 mins by HPLC-MS analysis; in short: as §6
# [13] = molecular target: T1, 85/88 kDa calcium-independent phospholipase A2 (Homo sapiens); test: (§7) Inhibition of human recombinant calcium-independent PLA2 using PAPC as substrate assessed as reduction in free [14C]-AA formation after 30 mins by scintillation counting
# In short: (§8)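 Radioactive format: iPLA2 hydrolysed PAPC/C12E8 mixed micelles traced with 1-palmitoyl-2-(1-[14C]arachidonoyl) PC. Released [14C]-AA was measured by scintillation counting. Percent inhibition was plotted against log mole fraction or log concentration to derive X1(50) and IC50.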
# [14] = molecular target: T4, 85/88 kDa calcium-independent phospholipase A2; test: as §7; in short: as §8
# [15] = molecular target: T4, 85/88 kDa calcium-independent phospholipase A2; test: Inhibition of human recombinant calcium-independent PLA2 using PAPS as substrate assessed as reduction in […] after 30 mins in presence of equal molar mixture of PAPA/PAPC/PAPE/PAPG/PAPS/PLPC by HPLC-MS analysis
# [16] = molecular target: T4, 85/88 kDa calcium-independent phospholipase A2; test: as §2; in short: as §3
# [17] = molecular target: T4, 85/88 kDa calcium-independent phospholipase A2; test: Inhibition of human recombinant calcium-independent PLA2 using PAPE as substrate assessed as reduction in […] after 30 mins in presence of equal molar mixture of PAPA/PAPC/PAPE/PAPG/PAPS/PLPC by HPLC-MS analysis
# [18] = molecular target: T4, 85/88 kDa calcium-independent phospholipase A2; test: Inhibition of human recombinant calcium-independent PLA2 using PLPC as substrate assessed as reduction in 16:0 LPC formation after 30 mins by HPLC-MS analysis; in short: as §6
# [19] = molecular target: T4, 85/88 kDa calcium-independent phospholipase A2; test: as §1
# [20] = molecular target: T1, 85/88 kDa calcium-independent phospholipase A2 (Homo sapiens); test: (§9) Inhibition of human recombinant iPLA2 assessed as reduction in 16:0 LPC formation after 30 mins by HPLC-MS analysis; in short: as §6
# [21] = molecular target: T4, 85/88 kDa calcium-independent phospholipase A2; test: as §9; in short: as §6
# [22] = molecular target: T4, 85/88 kDa calcium-independent phospholipase A2; test: as §4
# [23] = molecular target: T1, 85/88 kDa calcium-independent phospholipase A2 (Homo sapiens); test: Inhibition of human recombinant calcium-independent PLA2 using PAPA as substrate assessed as reduction in 16:0 LPA formation after 30 mins in presence of equal molar mixture of PAPA/PAPC/PAPE/PAPG/PAPS/PLPC by HPLC-MS analysis; in short: as §3
# [24] = molecular target: T1, 85/88 kDa calcium-independent phospholipase A2 (Homo sapiens); test: Inhibition of human recombinant calcium-independent PLA2 using PAPE as substrate assessed as reduction in 16:0 LPE formation after 30 mins in presence of equal molar mixture of PAPA/PAPC/PAPE/PAPG/PAPS/PLPC by HPLC-MS analysis; in short: as §3
# [25] = molecular target: T1, 85/88 kDa calcium-independent phospholipase A2 (Homo sapiens); test: (§10) Inhibition of human recombinant iPLA2 assessed as reduction in free FA formation after 30 mins by HPLC-MS analysis; in short: as §6
# [26] = molecular target: T4, 85/88 kDa calcium-independent phospholipase A2; test: as §10; in short: as §6
# [27] = molecular target: T4, 85/88 kDa calcium-independent phospholipase A2; test: Inhibition of human recombinant calcium-independent PLA2 using PLPC as substrate assessed as reduction in free LA formation after 30 mins by HPLC-MS analysis
smiles,measurement,setting,value
O=C1NC(=O)C(=Cc2ccc(C(=O)NC[C@@H]3C[C@@H](SC(c4ccccc4)(c4ccccc4)c4ccccc4)CN3C(=O)c3ccccc3C(=O)c3ccc(F)cc3F)cc2)S1,XI50,[1],130 pM
same,XI50 (mole fraction),[2],0.0023
same,XI50,[3],1.8 nM
same,XI50,[4],2 nM
CCc1c(C(=O)C(N)=O)c2c(OCC(=O)O)cccc2n1Cc1ccccc1,XI50 (mole fraction),[5],0.0008
same,XI50 (mole fraction),[6],0.0031 to 0.026
same,XI50,[7],170 pM
same,XI50,[8],190 pM
same,XI50,[9],900 pM
CCCCCCCCSCC(=O)C(F)(F)F,XI50 (mole fraction),[10],8e-05
same,IC50,[11],54 nM
same,IC50,[12],49 nM
same,XI50 (mole fraction),[13],9e-05
same,IC50,[14],48 nM
same,IC50,[15],46 nM
same,XI50 (mole fraction),[5],7e-05
same,IC50,[16],50 nM
same,IC50,[17],63 nM
same,IC50,[18],83 nM
same,IC50,[19],160 nM
same,XI50 (mole fraction),[20],8e-05
same,IC50,[21],55 nM
same,XI50 (mole fraction),[6],6e-05
same,IC50,[22],48 nM
same,XI50 (mole fraction),[23],0.0002
same,XI50 (mole fraction),[24],9e-05
same,XI50 (mole fraction),[25],7e-05
same,IC50,[26],48 nM
same,IC50,[27],67 nM
same,XI50,[4],0.05 nM
